Article PMC3113562 (Nucleic Acids Research, 2011)
Read-outs that look alike come from different tables or passages of the source.

Columns and labels:
[1] = biological target: T1, human 8-oxoguanine DNA glycosylase (OGG1) (Homo sapiens, UniProt O15527); format: biochemical; details: for ΔΔG° cognate vs non-cognate ligand: from ratio of Ki values, T = 310 K; for increase in the affinity for OGG1 vs the corresponding non-cognate ligand: ratio of Ki (KM) values, vs dGMP, ss G11 or ds G11
How it was run: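 Recombinant human OGG1 from E. coli BL21(DE3), with active enzyme titrated by burst-phase kinetics. Reaction: 0.5 nM enzyme and 22 nM (2 × KM) oxoG ds substrate in 50 mM Tris–HCl pH 7.5, 100 mM NaCl, 1 mM EDTA, 1 mM DTT, 37°C, 2–10 min, NaOH-quenched. Competitor spans 0.1–10 × I50. Ki = I50/3; ΔG° = –RT ln Kd (310 K); ΔΔG° from differences.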

[2] = biological target: T1, human 8-oxoguanine DNA glycosylase (OGG1); details: cited from earlier work
[3] = system: E. coli 8-oxoguanine DNA glycosylase (Fpg); details: read-out: Ki (Fpg); cited from earlier work
[4] = read-out: Ki (affinity for OGG1)

T1 sequence (O15527 whole entry): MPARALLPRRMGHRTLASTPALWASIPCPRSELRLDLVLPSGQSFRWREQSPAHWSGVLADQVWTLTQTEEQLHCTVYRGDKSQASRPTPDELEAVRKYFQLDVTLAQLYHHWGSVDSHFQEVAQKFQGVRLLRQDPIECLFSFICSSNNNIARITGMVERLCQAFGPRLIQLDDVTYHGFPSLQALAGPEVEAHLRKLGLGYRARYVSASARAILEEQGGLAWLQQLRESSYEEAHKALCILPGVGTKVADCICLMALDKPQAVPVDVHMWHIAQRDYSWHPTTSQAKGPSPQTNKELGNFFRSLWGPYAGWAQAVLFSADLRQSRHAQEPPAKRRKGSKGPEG

| ΔΔG° cognate vs non-cognate ligand [1] [kcal/mol] | increase in the affinity for OGG1 vs the corresponding non-cognate ligand [1] [fold] | Ki [1, 4] [µM] | Molecule | cleavage by OGG1 [2] | further results |
| --- | --- | --- | --- | --- | --- |
| – | – | – | O=P(O)(O)O [Pi, orthophosphate, reference compound] | – | Ki [1]: 68000 µM |
| -0.8 | 4.1 | – | Nc1nc2c([nH]c(=O)n2[C@H]2C[C@H](O)[C@@H](COP(=O)(O)O)O2)c(=O)[nH]1 [oxo-dGMP, reference compound] | not cleaved | tighter binding than one non-cognate d(pN)n unit within DNA ([1]; vs extrapolated Ki = 12 mM): ~7.5 fold |
| ~-3.3 | 250 | 0.08 | dCdp(TCTCCCTTCXCTCCTTTCCTCT) [OG11] | not cleaved | – |
| – | – | 140 | r(pA)10 | – | – |
| – | – | 130 | r(pC)10 | – | – |

| Molecule | ΔΔG° cognate vs non-cognate ligand [1] [kcal/mol] | increase in the affinity for OGG1 vs the corresponding non-cognate ligand [1] [fold] | Ki [1, 4] [µM] | cleavage by OGG1 [2] | further results |
| --- | --- | --- | --- | --- | --- |
| dCdp(TCTCCCTTCGCTCCTTTCCTCT) (5'-dC with phosphate prefix in name, chemistry otherwise not given here) [G11] | – | – | 20 | – | Ki [3]: 10 µM |
